For one series, the system named is plasma protein. Conditions: regardless of concentration; ref prescribing information; cited from earlier work.
A short description of series [1]: Observed plasma concentrations of venetoclax concomitant with voriconazole. Type of series: in vivo. The note with it: human, oral, 100 mg. A digest of the protocol: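 Adults with hematologic malignancies received test compound 100 mg orally once daily plus an azole antifungal (400 mg bid day 1, then 200 mg bid; or 200 mg bid continued). Intensive set: EDTA blood 0–1 h predose and 2–24 h post-dose on day 5–11. Validation set: troughs 0–1 h predose, day 2–22. Plasma measured by LC-MS/MS in MRM mode with deuterated internal standards; calibration range 0.05–10.0 μg/mL.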

The conditions of series [2]: cited from earlier work.
[3] abbreviates: venetoclax 100 mg with posaconazole.

These results are taken from PMC12065538 (Drug Design, Development and Therapy, 2025).

Molecules are shown by their SMILES. Like-named read-outs stand apart in the source and are kept apart here. Some results are limits rather than exact numbers.

Turning to `CC1(C)CCC(CN2CCN(c3ccc(C(=O)NS(=O)(=O)c4ccc(NCC5CCOCC5)c([N+](=O)[O-])c4)c(Oc4cnc5[nH]ccc5c4)c3)CC2)=C(c2ccc(Cl)cc2)C1` [venetoclax], the “fu (unbound fraction in plasma)” value in the series on plasma protein is below 0.01. Further, the AUC – broadly, the area under the concentration-time curve, a measure of exposure – in series [1] amounted to 52400 ng·h/mL. Also, the “reduction of apparent oral clearance (CL/F) by CYP3A inhibitors” value in series [2] (PopPK studies, various patient populations and healthy subjects) is on record as 82–86%. The CL/F (usually the apparent clearance, not corrected for the fraction that reaches the circulation) in series [2] (co-administered with posaconazole, patients with AML) was 1.1 to 1.4 L/h; in series [2] (other PopPK models with strong CYP3A inhibitors as covariates), 2.2 to 3.6 L/h; in series [2] (venetoclax alone), 15.0 to 19.5 L/h. Moreover, the AUC24h in series [2] (observed, venetoclax 70 mg with posaconazole, day 12, CV 54%) is 49100 ± 26500 ng·h/mL; in series [2] (venetoclax 50 mg with posaconazole), 47200 ± 27400 ng·h/mL; in series [2] (setting [3]), 76200 ± 13700 ng·h/mL; in series [2] (venetoclax 400 mg administered alone) it was 32800 ± 16900 ng·h/mL. In addition, the “accumulation ratio (AUC24h day 14 to day 7)” value was 1.3 in series [2] (venetoclax 70 mg with posaconazole 300 mg qd, range 1.0–2.9) and 1.0 in series [2] (venetoclax 400 mg alone, range 0.5–2.1). In series [2] (setting [3]), the “average AUC higher than venetoclax (400 mg) with caspofungin” value is listed as 103%. Moreover, the “AUC increase versus venetoclax (400 mg) with caspofungin” value in series [2] (venetoclax with voriconazole) is 77%. In addition, the “increase of AUC” value in series [2] (with posaconazole) is 8.8 fold. The “increase of Cmax” value in series [2] (with posaconazole) is reported as 7.1 fold.
